Test results published in ChEMBL document CHEMBL4325889, “Natural products hybrids: 3,5,4'-Trimethoxystilbene-5,6,7-trimethoxyflavone chimeric analogs as potential cytotoxic agents against diverse human cancer cells” (Eur J Med Chem, 2019).

What was measured:
Assay type in all cases: functional
SNB-19 = experiment: Growth inhibition of human SNB19 cells at 10 uM after 48 hrs by SRB assay relative to control; settings: SNB-19, 48 h, read-out: GI
How it was run: (§1)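 NCI screen against its human cancer cell line panel by the standard NCI protocol, SRB protein stain. Single dose of 10 μM. Percent growth inhibition versus control; values above 100% mean the cell population fell below the starting number. Each value is the mean of duplicates.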

OVCAR-3 = experiment: Growth inhibition of human OVCAR3 cells at 10 uM after 48 hrs by SRB assay relative to control; settings: OVCAR-3, 48 h, read-out: GI
How it was run: (§2)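 Screened at the National Cancer Institute by the standard NCI protocol using the sulforhodamine B assay, which measures cellular protein. Single dose of 10 µM. Result is percent growth inhibition; values above 100% mean cell number fell below the initial population. Values are the average of duplicates.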

SN12C = experiment: Growth inhibition of human SN12C cells at 10 uM after 48 hrs by SRB assay relative to control; settings: read-out: GI; how it was run: as §2
SK-MEL-5 = experiment: Growth inhibition of human SK-MEL-5 cells at 10 uM after 48 hrs by SRB assay relative to control; settings: SK-MEL-5, 48 h, read-out: GI; how it was run: as §2
SW-620 = experiment: Growth inhibition of human SW620 cells at 10 uM after 48 hrs by SRB assay relative to control; settings: SW-620, 48 h, read-out: GI; how it was run: as §1
K562 = experiment: Growth inhibition of human K562 cells at 10 uM after 48 hrs by SRB assay relative to control; settings: K562, 48 h, read-out: GI; how it was run: as §2
HCT-15 = experiment: Growth inhibition of human HCT15 cells at 10 uM after 48 hrs by SRB assay relative to control; settings: HCT-15, 48 h, read-out: GI; how it was run: as §2
NCI-H522 = experiment: Growth inhibition of human NCI-H522 cells at 10 uM after 48 hrs by SRB assay relative to control; settings: NCI-H522, 48 h, read-out: GI; how it was run: as §2
786-0 = experiment: Growth inhibition of human 786-0 cells at 10 uM after 48 hrs by SRB assay relative to control; settings: 786-0, 48 h, read-out: GI; how it was run: as §2
ACHN = experiment: Growth inhibition of human ACHN cells at 10 uM after 48 hrs by SRB assay relative to control; settings: read-out: GI; how it was run: as §2
TK-10 = experiment: Growth inhibition of human TK10 cells at 10 uM after 48 hrs by SRB assay relative to control; settings: TK-10, 48 h, read-out: GI; how it was run: as §1
KM12 = experiment: Growth inhibition of human KM12 cells at 10 uM after 48 hrs by SRB assay relative to control; settings: KM12, 48 h, read-out: GI; how it was run: as §2
SK-MEL-28 = experiment: Growth inhibition of human SK-MEL-28 cells at 10 uM after 48 hrs by SRB assay relative to control; settings: SK-MEL-28, 48 h, read-out: GI; how it was run: as §2
SNB-75 = experiment: Growth inhibition of human SNB75 cells at 10 uM after 48 hrs by SRB assay relative to control; settings: SNB-75, 48 h, read-out: GI; how it was run: as §1
RXF 393 = experiment: Growth inhibition of human RXF393 cells at 10 uM after 48 hrs by SRB assay relative to control; settings: RXF 393, 48 h, read-out: GI; how it was run: as §2
OVCAR-4 = experiment: Growth inhibition of human OVCAR4 cells at 10 uM after 48 hrs by SRB assay relative to control; settings: OVCAR-4, 48 h, read-out: GI; how it was run: as §2
UACC-257 = experiment: Growth inhibition of human UACC257 cells at 10 uM after 48 hrs by SRB assay relative to control; settings: UACC-257, 48 h, read-out: GI; how it was run: as §1
Hs-578T = experiment: Growth inhibition of human Hs 578T cells at 10 uM after 48 hrs by SRB assay relative to control; settings: read-out: GI; how it was run: as §2
UACC-62 = experiment: Growth inhibition of human UACC62 cells at 10 uM after 48 hrs by SRB assay relative to control; settings: UACC-62, 48 h, read-out: GI; how it was run: as §1
HOP-62 = experiment: Growth inhibition of human HOP62 cells at 10 uM after 48 hrs by SRB assay relative to control; settings: HOP-62, 48 h, read-out: GI; how it was run: as §2
MCF7 = experiment: Growth inhibition of human MCF7 cells at 10 uM after 48 hrs by SRB assay relative to control; settings: MCF7, 48 h, read-out: GI; how it was run: as §2
A549 = experiment: Growth inhibition of human A549 cells at 10 uM after 48 hrs by SRB assay relative to control; settings: A549, 48 h, read-out: GI; how it was run: as §2
Malme-3M = experiment: Growth inhibition of human MALME-3M cells at 10 uM after 48 hrs by SRB assay relative to control; settings: read-out: GI; how it was run: as §2
SR = experiment: Growth inhibition of human SR cells at 10 uM after 48 hrs by SRB assay relative to control; settings: read-out: GI; how it was run: as §1
HCC 2998 = experiment: Growth inhibition of human HCC2998 cells at 10 uM after 48 hrs by SRB assay relative to control; settings: HCC 2998, 48 h, read-out: GI; how it was run: as §2
MOLT-4 = experiment: Growth inhibition of human MOLT4 cells at 10 uM after 48 hrs by SRB assay relative to control; settings: MOLT-4, 48 h, read-out: GI; how it was run: as §2
MDA-MB-435 = experiment: Growth inhibition of human MDA-MB-435 cells at 10 uM after 48 hrs by SRB assay relative to control; settings: MDA-MB-435, 48 h, read-out: GI; how it was run: as §2
MDA-MB-468 = experiment: Growth inhibition of human MDA-MB-468 cells at 10 uM after 48 hrs by SRB assay relative to control; settings: MDA-MB-468, 48 h, read-out: GI; how it was run: as §2
DU-145 = experiment: Growth inhibition of human DU145 cells at 10 uM after 48 hrs by SRB assay relative to control; settings: DU-145, 48 h, read-out: GI; how it was run: as §2
RPMI-8226 = experiment: Growth inhibition of human RPMI8226 cells at 10 uM after 48 hrs by SRB assay relative to control; settings: RPMI-8226, 48 h, read-out: GI; how it was run: as §2
NCI-H23 = experiment: Growth inhibition of human NCI-H23 cells at 10 uM after 48 hrs by SRB assay relative to control; settings: NCI-H23, 48 h, read-out: GI; how it was run: as §2
NCI-H226 = experiment: Growth inhibition of human NCI-H226 cells at 10 uM after 48 hrs by SRB assay relative to control; settings: NCI-H226, 48 h, read-out: GI; how it was run: as §2
NCI-H460 = experiment: Growth inhibition of human NCI-H460 cells at 10 uM after 48 hrs by SRB assay relative to control; settings: NCI-H460, 48 h, read-out: GI; how it was run: as §2
OVCAR-8 = experiment: Growth inhibition of human OVCAR8 cells at 10 uM after 48 hrs by SRB assay relative to control; settings: OVCAR-8, 48 h, read-out: GI; how it was run: as §2
CCRF-CEM = experiment: Growth inhibition of human CCRF-CEM cells at 10 uM after 48 hrs by SRB assay relative to control; settings: read-out: GI; how it was run: as §2

SMILES: COc1cc2oc(-c3cccc(C(=O)Nc4ccc5c(c4)OCO5)c3)cc(=O)c2c(O)c1OC
- inhibition of growth at 10 µM (SNB-19): 27.9%
- inhibition of growth at 10 µM (OVCAR-3): 10.5%
- inhibition of growth at 10 µM (SN12C): 31.3%
- inhibition of growth at 10 µM (SK-MEL-5): 16%
- inhibition of growth at 10 µM (SW-620): 15.5%
- inhibition of growth at 10 µM (K562): 5.51%
- inhibition of growth at 10 µM (HCT-15): 6.45%
- inhibition of growth at 10 µM (NCI-H522): 23.9%
- inhibition of growth at 10 µM (786-0): 35.7%
- inhibition of growth at 10 µM (ACHN): 24.8%
- inhibition of growth at 10 µM (TK-10): 1.4%
- inhibition of growth at 10 µM (KM12): 29.4%
- inhibition of growth at 10 µM (SK-MEL-28): 10.2%
- inhibition of growth at 10 µM (SNB-75): 15.4%
- inhibition of growth at 10 µM (RXF 393): 18.5%
- inhibition of growth at 10 µM (OVCAR-4): 99.9%
- inhibition of growth at 10 µM (UACC-257): 21.8%
- inhibition of growth at 10 µM (Hs-578T): 27.3%
- inhibition of growth at 10 µM (UACC-62): 18.6%
- inhibition of growth at 10 µM (HOP-62): 39.6%
- inhibition of growth at 10 µM (MCF7): 8.35%
- inhibition of growth at 10 µM (A549): 25.1%
- inhibition of growth at 10 µM (Malme-3M): 11.9%
- inhibition of growth at 10 µM (SR): 24.1%
- inhibition of growth at 10 µM (HCC 2998): -4.53%
- inhibition of growth at 10 µM (MOLT-4): -0.5%
- inhibition of growth at 10 µM (MDA-MB-435): 20.9%
- inhibition of growth at 10 µM (MDA-MB-468): 45.4%
- inhibition of growth at 10 µM (DU-145): 19.6%
- inhibition of growth at 10 µM (RPMI-8226): 20.2%
- inhibition of growth at 10 µM (NCI-H23): 27.3%
- inhibition of growth at 10 µM (NCI-H226): 21.5%
- inhibition of growth at 10 µM (NCI-H460): 45.7%
- inhibition of growth at 10 µM (OVCAR-8): 69.4%
- inhibition of growth at 10 µM (CCRF-CEM): 2.77%
